Data set [1] concerns B-ALL. Briefly: Antiproliferative activity against mouse B-ALL cells expressing wild type BCR-ABL assessed as reduction in cell viability at 0.1 to 250 uM by CellTiter-Glo assay. The format is functional, cell-based. A digest of the protocol: (§1)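 CellTiter-Glo luminescent viability readout. Cells kept at 37 °C under 5% CO2. HMEC primary cells grown in basal medium with growth kit; leukemia lines and murine BCR-ABL (WT, Bax/Bak DKO) cultured per earlier description. Positive controls: staurosporine 25 μM, gambogic acid 10 μM, a toxic quinoline. At least two biological replicates in technical triplicate; luminescence normalized to untreated controls; EC50 computed.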

Data set [2] relates to MCF7. Briefly: Antiproliferative activity against human MCF7 cells assessed as reduction in cell viability at 0.1 to 250 uM by CellTiter-Glo assay. It counts as functional, cell-based. A digest of the protocol:
as §1
(In ATP-based viability assays light output follows the ATP content of the culture.)

For data set [3], the system named is MCF7. Briefly: Induction of apoptosis in human MCF7 cells assessed as increase in cleaved PARP 1 level at 1 to 10 uM after 3 hrs by Western blot analysis. It counts as functional, cell-based. The essentials:
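Western blot of KOPN-8 and MCF-7 lysates made in RIPA-type buffer (Tris pH 7.5, Triton X-100, deoxycholate, SDS) with protease and phosphatase inhibitors. 30 μg protein per lane was run on 4–12% Bis-Tris SDS-PAGE and transferred to nitrocellulose. Blots were probed for cleaved caspase-7 and PARP-1 and detected with IR-dye secondaries. Menadione served as positive control: 10 μM in KOPN-8, 30 μM in MCF-7. Blots are representative of three independent experiments.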
For orientation: Immunoblotting shows a protein as a band on a membrane.

The test system of data set [4] is MCF7. Description: Induction of cell death in human MCF7 cells at 10 uM after 24 hrs. The format is functional, cell-based.
In data set [5] the test system is KOPN-8. Briefly: Upregulation of Trx expression in human KOPN8 at 10 uM after 3 to 6 hrs by Western blot analysis. The format is functional, cell-based. The essentials:
(§2)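 Western blot of KOPN-8 or MCF-7 lysates, 30 μg protein per lane on 4–12% Bis-Tris SDS-PAGE and transferred to nitrocellulose. Blots were probed with an oxidative stress defense antibody cocktail (catalase, SOD1, Trx, smooth muscle actin) and tubulin, and detected with IR-dye secondaries on a LI-COR Odyssey.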

The subject of the next data set is MDA-MB-231. Description: Antiproliferative activity against human MDA-MB-231 cells assessed as reduction in cell viability at 0.1 to 250 uM after 48 hrs by propidium iodide staining based fluorescence assay. It counts as functional. A digest of the protocol:
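MDA-MB-231 and SUM149 seeded at 6 × 10^4 to 2 × 10^5 cells/well, cultured 24 h, then exposed for 48 h. Cells fixed in cold methanol, stained with 0.4% propidium iodide, fluorescence imaged. Viability expressed as percent surviving cells relative to vehicle wells.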

Data set [6] relates to KOPN-8. Briefly: Cytotoxicity against human KOPN8 cells assessed as cell viability at 0.75 to 100 uM after 72 hrs in presence of pan caspase inhibitor, Z-VAD-FMK by CellTiter-Glo assay. It counts as functional, cell-based.
Data set [7] relates to KOPN-8. Description: Upregulation of Trx level in human KOPN8 at 1 uM after 3 to 6 hrs by Western blot analysis. It counts as functional, cell-based. A digest of the protocol:
as §2

A short description of data set [8]: Stability in DMSO assessed as micheal adduct formation by measuring intact compound incubated for 16 hrs in presence of glutathione by LC-MS analysis. The format is physicochemical.
Another data set deals with BJ. Description: Cytotoxicity against human BJ cells assessed as cell viability at >100 uM by CellTiter-Glo assay. It counts as cell-based. A digest of the protocol:
as §1

Data set [9] relates to MCF7. Briefly: Upregulation of Trx level in human MCF7 after 3 to 6 hrs by Western blot analysis. The format is functional, cell-based. The essentials: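 MCF-7 cells were exposed to compound for 3 or 6 h. Lysates were made in Tris-HCl pH 7.5 RIPA-type buffer with protease/phosphatase inhibitors and quantified by BCA. 30 μg protein per lane was run on 4–12% Bis-Tris SDS-PAGE in MES and transferred to nitrocellulose. Blots were probed for thioredoxin with tubulin as reference, detected with IR-dye secondaries (1:15 000) and scanned on an infrared imager.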

The next data set concerns SEM cells. Briefly: Antiproliferative activity against human SEM cells assessed as reduction in cell viability at 1 to 10 uM by CellTiter-Glo assay. It counts as functional, cell-based. A digest of the protocol: as §1
Data set [10] deals with B-ALL. Description: Cytotoxicity against BCR-ABL p185- positive mouse B-ALL cells overexpressing human BCL-xL assessed as inhibition of cell viability after 24 hrs by AnnexinV-FITC/propidium iodide staining based flow cytometric analysis. It counts as functional. (In general: In flow cytometry, cells or beads pass a laser one at a time.)
The subject of data set [11] is KOPN-8. Briefly: Decrease in cell viability in human KOPN8 cells incubated for 24 hrs by GF-AFC reagent based ApoTox-Glo triplex assay. The format is functional. The essentials: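 ApoTox-Glo Triplex: cells held 12 h at 37 °C, then treated 24 h (100−0.15 μM). Viability/cytotoxicity reagent added, shaken, 30 min at 37 °C; viability read as GF-AFC fluorescence at 400Ex/505Em. Caspase-Glo 3/7 then added, 0.5 h at room temperature, luminescence read. Mean ± SEM of three independent experiments.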

Data set [12] deals with KOPN-8. Description: Cell cycle arrest in human KOPN8 cells assessed as increase in accumulation at G2/M phase at 10 uM incubated for 24 hrs by propidium iodide staining based flow cytometric analysis relative to control. The format is functional. A digest of the protocol: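 KOPN-8 plated at 1.00 × 10^6 cells/plate, held 12 h at 37 °C, treated 24 h at 10 μM; DMSO vehicle and 2 μM staurosporine as controls. Cells fixed in cold methanol, RNase-treated, stained with PI (50 μg/mL); cell-cycle distribution by flow cytometry.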

Data set [13] has as its system MCF7. Description: Induction of mitochondrial membrane potential loss in human MCF7 cells at 30 uM after 24 to 48 hrs by TMRM staining based flow cytometric analysis. It counts as functional, cell-based. A digest of the protocol: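 TMRM flow cytometry. KOPN-8 (4 × 10^4 or 5 × 10^5 per well) or MCF-7 (2 × 10^4 or 2 × 10^5 per well) were seeded 24 h, then treated 24–48 h. FCCP 10 μM was added 10 min before staining as positive control. Cells were stained with TMRM 100 nM for 0.5 h, then PBS-washed, resuspended in PBS with 1% FBS and analysed by flow cytometry; DAPI flagged compromised cells.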

The nature of data set [14]: Half life in human liver microsomes. The format is ADME, Microsome.
The nature of data set [15]: Stability in DMSO assessed as micheal adduct formation by measuring intact compound incubated for 16 hrs in presence of NAC by LC-MS analysis. The format is physicochemical.
Data set [16] deals with KOPN-8. Briefly: Cytotoxicity against human KOPN8 cells assessed as cell viability at 0.95 to 125 uM after 72 hrs in presence of pan caspase inhibitor, Z-VAD-FMK by CellTiter-Glo assay. It counts as functional, cell-based.
Data set [17] concerns B-ALL. Briefly: Cytotoxicity against BCR-ABL positive p185-positive mouse B-ALL cells expressing human BCL-W assessed as inhibition of cell viability after 24 hrs by AnnexinV-FITC/propidium iodide staining based flow cytometric analysis. It counts as functional.
Data set [18] is described as follows: Half life in simulated gastric fluid. It counts as ADME.
In another data set the test system is HMEC. Description: Cytotoxicity against human HMEC cells assessed as cell viability at >100 uM by CellTiter-Glo assay. It counts as cell-based. A digest of the protocol:
as §1

Data set [19] in a line: Stability in CH3CN assessed as micheal adduct formation by measuring intact compound incubated for 16 hrs in presence of NAC by NMR analysis. It counts as physicochemical.

Molecules are shown by their SMILES. Calls of active or inactive are those of the source.

These results are taken from ChEMBL document CHEMBL4334444, “Studies of Jatrogossone A as a Reactive Oxygen Species Inducer in Cancer Cellular Models” (J Nat Prod, 2019).

On to `CC1=C2CC(C)(C)/C=C/C(=O)/C(C)=C\C3=C[C@H](C)C[C@]3(O2)C1=O` [JATROPHONE], for which the inhibition entry in the data set with B-ALL [1], in the data set with MCF7 [2] and in the data set with MDA-MB-231 was “Active” throughout. In addition, the result in the data set with MCF7 [3], with MCF7 [4] and in the data set with KOPN-8 [7] was Active. The outcome in the data set on KOPN-8 [5] and with KOPN-8 [6] was inactive.

For orientation: IC50 means the concentration at which inhibition is half-maximal. For orientation: half-life means the time needed for the level to fall by half in the phase considered. A high value points to slow loss. As to `CC(=O)O[C@H]1/C2=C/[C@@H](C)C(=O)C[C@H]3[C@@H](/C=C(\C)C(=O)[C@H]2C[C@H]1C)C3(C)C`, the Stability entry in data set [8], in data set [15] and in [19] was “Stable” throughout. Also, the Activity entry with BJ was “Non-Toxic”; with MCF7 [9] it was “Dose-dependent effect”; in the data set on KOPN-8 [12], 10%; in the data set with HMEC it was “Non-Toxic”. Moreover, the inhibition entry with SEM cells was “Active”. Further, the results for the IC50 in the data set with B-ALL [10] and with B-ALL [17] were 23.8 µM and 14.4 µM, respectively. The inhibition result in the data set on KOPN-8 [11] is “Dose-dependent effect”. The outcome with MCF7 [13] and with KOPN-8 [16] was inactive. Further, the results for the half-life in data set [14] and in [18] were 0.517 h and 124 h, respectively.
